Source: PubChem BioAssay
Beta apoptosis = blocks beta cell apoptosis; INS-1E cytokine-induced death, ATP luminescence, 48 h; percent of positive-control rescue, neutral wells zero; protection from apoptosis, % (test concentration not listed); AID 435005; 300,000 tested, 0.8% active;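 active = Every replicate reaches about 75%, or at least half do and their mean reaches it too, limit read from the data; inconclusive = At least half of replicates reach the limit but their mean does not; inactive = Under half of replicates reach the limit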;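 also: higher means more ATP so stronger rescue from cytokine killing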
A1 inh = inhibitors of the anti-apoptotic protein A1, read as caspase activation | 330,000 tested, 0.066% active | caspase activation, % (no concentration beside the values) | AID 2462 | MEF A1-2A-BIM cells, Caspase-Glo 3/7 luminescence, 3 h; percent of clofoctol response, vehicle zero;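 active = over half of replicate activation scores above 10%, or exactly half above 10 with the replicate mean above 10; inconclusive = replicate mean below 10 yet half the replicates above 10; inactive = over half of replicates below 10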
HIF activator = HIF pathway transcriptional activation; activation, % at 7.5 µM (by protocol); AID 1910; U2OS HRE-luciferase reporter, luminescence; normalized: DMSO 0%, desferrioxamine 100%; 300,000 tested, 0.32% active;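 active = mean activation of at least 10% of the iron chelator positive control signal, with at least half of replicates also reaching 10%; inconclusive = mean and replicate majority disagree about reaching 10%; inactive = mean and most replicates under 10%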
KLF5 inhibitor = suppresses KLF5 promoter-driven expression | DLD-1 KLF5 promoter-luciferase reporter, luminescence | inhibition, % at 5 µM | 290,000 tested, 0.23% active;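 active = inhibition above a per-plate limit of that plate's mean compound inhibition plus 3 SD, cut at about 60% in these data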;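 also: higher means less KLF5 promoter-driven luciferase light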
T cruzi repl = blocks replication of Trypanosoma cruzi | T. cruzi beta-gal in NIH3T3, luminescence, 90 h | 300,000 tested, 1.4% active | AID 1885 | inhibition, % (concentration not given with the values);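 active = mean inhibition across valid replicates above about 55%, limit read from the data; inconclusive = mean below that limit but half or more replicates reach it; inactive = mean below it, under half of replicates reach it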;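 also: signal also drops with host cell toxicity which is not excluded here; higher percent means less beta-gal luminescence so fewer parasites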
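System – NIH/3T3 host cells with β-galactosidase reporter T. cruzi · Doses – single 50 nL compound addition per well in DMSO · Reagent – 5000 T. cruzi trypomastigotes/well · Medium – Low-serum DMEM with 2% FBS · Timing – ≥90 h infection period, 3 h prior cell attachment · Evaluation – parasite load inhibition, % · Technique – GalScreen luminescence, 60 min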
Numbers stand for hits; . = inactive; ? = inconclusive; / = no result given. Rows were chosen to be rich in hits. Some 2.3% of all compounds tested hit in one or more screens of this group.

SMILES	Beta apoptosis	A1 inh	HIF activator	KLF5 inhibitor	T cruzi repl
COc1ccc(CC(=O)N(C)CC(=O)Nc2ccc(F)cc2)cc1S(=O)(=O)N1CCOCC1	.	.	/	/	/
Cc1noc(C)c1S(=O)(=O)N(C)C[C@H]1Oc2c(NC(=O)C3CCCCC3)cccc2C(=O)N([C@H](C)CO)C[C@@H]1C	.	.	/	/	/
O=C(NNc1ccccc1)C(=O)NNS(=O)(=O)c1ccc([N+](=O)[O-])cc1	.	.	.	.	61.1
O=C(Cc1ccc(NC2=NC3CS(=O)(=O)CC3S2)cc1)N1CCN(c2ccc(F)cc2)CC1 (stereo unspecified)	.	.	.	.	.
CCC1(CC)C(=O)C2=C3C1[C@H](C(=O)OC)C=C(C(=O)OC)C[C@H]3n1c(=O)n(-c3ccccc3)c(=O)n1[C@H]2C (stereo partly specified)	.	.	.	/	.
CCOc1ccc(CN2CCN(Cc3nc(C(C)C)cs3)CC2CCO)cc1 (stereo unspecified)	.	.	.	.	58
C=CSc1sc(Cl)c(N2CCOCC2)c1[N+](=O)[O-]	.	.	.	.	.
Cc1ccc2sc(N(CCCN(C)C)C(=O)c3ccc(S(=O)(=O)N4CCCCCC4)cc3)nc2c1C	/	.	.	/	56.6
Cc1nc(NC(=O)COC(=O)C2CC2C)c(Cl)cc1Cl (stereo unspecified)	.	.	/	/	/
O=[N+]([O-])c1cc(CN2CCCC2)ccc1Sc1ccc(Cl)cc1	.	.	.	.	62
COC(=O)c1ccc(CN2CCCC(CCC(=O)NCc3ccc(C)o3)C2)cc1 (stereo unspecified)	.	.	.	.	69
CCn1c(=O)c([N+](=O)[O-])c(NCC2CCCO2)c2ccccc21 (stereo unspecified)	.	.	.	.	.
Cc1cccc(Cc2cnc(N3C(=N)SC(C)C3=O)s2)c1 (stereo unspecified)	.	.	.	.	68
CN1CCN(/N=C/c2cccc(Cl)c2Cl)CC1	.	.	.	.	62
O=C(c1cc2ccccc2o1)N1CCN(c2ccccn2)CC1	.	.	.	.	.
CCCCNC(=S)N(CCCN(C)C)Cc1cc2cc3c(cc2[nH]c1=O)OCO3	.	.	.	.	.
CCn1c(=N)n(CC(=O)C23CC4CC(CC(C4)C2)C3)c2ccccc21	.	.	.	.	58
COc1ccc(/C=C/C(=O)c2ccncc2)c2ccccc12	99.8	.	.	.	.
O=C(COc1ccccc1/C=C\c1[nH]c(=O)[nH]c(=O)c1[N+](=O)[O-])Nc1ccccc1	.	.	.	.	55
CCOC(=O)Cc1nn(CC)c(=O)c2ccccc12	.	.	90	.	.
COc1ccc2c(c1)[C@H]1[C@H](CO2)[C@H](c2ccccc2)[C@]2(C)C(=O)N(Cc3ccc(C)cc3)CC(=O)N12	.	.	/	/	/
c1ccc(CN2CCC(Nc3nc(-c4cccnc4)nc4ccccc34)CC2)cc1	.	.	.	.	58.7
CN(C)CCN(C(=O)CCS(=O)(=O)c1ccccc1)c1nc2cc3c(cc2s1)OCO3	.	.	.	.	.
O=c1[nH]c(CN2CCN(C/C=C/c3ccccc3)CC2)nc2ccccc12	.	.	.	.	72.1
CCc1ccc(-c2csc(NC(=O)C3=COCCO3)n2)cc1	.	.	/	/	/
SMILES	Beta apoptosis	A1 inh	HIF activator	KLF5 inhibitor	T cruzi repl
O=S(=O)(Nc1nc2ccccc2s1)c1ccc(Cl)s1	81.2	.	.	.	.
Cc1onc(-c2ccc(Cl)cc2)c1-c1ccnc(SCC(=O)Nc2cc(Cl)cc(Cl)c2)n1	.	.	.	.	58.7
Clc1ccc(/C=C/c2nc3ccccc3[nH]2)c(Cl)c1	.	.	.	.	58
CCC(=O)N(CCC(c1ccc(C)cc1)c1ccco1)Cc1ccco1 (stereo unspecified)	.	.	.	.	.
Cc1ccc(/C=N/NC(=O)CN2CCN(Cc3ccccc3Cl)CC2)o1	.	.	143	.	.
CCOc1cc(C)c(Cl)cc1S(=O)(=O)n1ccnc1	.	.	.	.	72
